As a reminder, the inhibition is the drop in the measured response relative to a control, in per cent.

Drawing on ChEMBL document CHEMBL1153722, “Design, synthesis, and characterization of peptide-based rab geranylgeranyl transferase inhibitors” (J Med Chem, 2009), this text covers inhibition for 55 compounds.

Square brackets hold non-standard residues; d marks the D form. Peptide text beside a SMILES is read from it. * marks the point of attachment. Hydrocinnamoyl = O=C(CCc1ccccc1)*; Palmitoyl = CCCCCCCCCCCCCCCC(=O)*; Undecanoyl = CCCCCCCCCCC(=O)*; pGlu = O=C1CC[C@@H](C(=O)O)N1; Ac6c = NC1(C(=O)O)CCCCC1; NHBn = c1ccc(CN*)cc1; X1 = Fc1ccc(N*)cc1Cl

This test is filed under the species Rattus norvegicus. The test is described as follows: Inhibition of rat recombinant Rab geranylgeranyltransferase at 100 uM in presence of canine Rab7 and rat REP1 NBD-FPP based continuous fluorimetric assay. The gist of the method:
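Continuous fluorometric assay in 96/384-well format: 3 μM Rab7, 3 μM REP1, 9 μM NBD-FPP and 400 nM RabGGTase, with or without inhibitor. […] IC50 was calculated from three independent measurements.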
Turning to `C=CCCCOC(=O)[C@H](CCC(N)=O)NC(=O)[C@H](Cc1ccccc1)NC(=O)[C@H](C)NC(=O)CCc1ccccc1`, the inhibition turned out to be 75%.

In the case of `CCCCCCCCCCCC(=O)N[C@@H](Cc1c[nH]cn1)C(=O)N[C@@H](Cc1c[nH]cn1)C(=O)N[C@@H](CO)C(=O)NCC(O)CO` (stereo not given in full), the inhibition came to 63%.

Regarding `CC(C)CCNC(=O)[C@H](Cc1ccccc1)NC(=O)[C@H](Cc1ccccc1)NC(=O)[C@H](CC(C)C)NC(=O)/C=C/c1ccccc1`, the inhibition is 92%.

As for `COC(=O)[C@H](Cc1cn(C(c2ccccc2)(c2ccccc2)c2ccccc2)cn1)NC(=O)[C@H](Cc1ccccc1)NC(=O)CNC(=O)c1csc(-c2cccs2)n1`, the inhibition was 69%.

In the case of `CC(C)C[C@H](NC(=O)[C@@H]1CCCN1C(=O)/C=C/c1ccccc1)C(=O)N[C@@H](Cc1ccccc1)C(=O)NCc1ccc(F)cc1F`, the inhibition is 26%.

`C[C@@H](O)[C@H](NC(=O)/C=C/c1ccccc1)C(=O)N[C@@H](Cc1ccccc1)C(=O)N[C@@H](CCC(N)=O)C(=O)NCCO`: the inhibition was 118%.

Regarding `O=C(/C=C/c1ccc(F)cc1)N[C@@H](CO)C(=O)N[C@@H](Cc1ccccc1)C(=O)N[C@@H](CO)C(=O)O`, the inhibition amounted to 99%.

For `CC[C@H](C)[C@H](NC(=O)c1ccc(-c2ccccc2)cc1)C(=O)N[C@@H](C(=O)N[C@@H](CCC(N)=O)C(=O)N(C)OC)C(C)C`, the inhibition came to 109%.

On to `COC(=O)[C@H](Cc1ccc(O)cc1)NC(=O)[C@H](Cc1ccc(O)cc1)NC(=O)[C@H](Cc1ccc(O)cc1)NC(=O)c1ccc(F)cc1F`, for which the inhibition was found to be 79%.

Take `COC(=O)[C@H](CC(C)C)NC(=O)[C@H](COC(C)(C)C)NC(=O)[C@H](Cc1ccccc1)NC(=O)/C=C/c1ccc(F)cc1`: the inhibition was 57%.

As to `C[C@@H](NC(=O)CCc1ccccc1)C(=O)N[C@@H](Cc1ccccc1)C(=O)N[C@@H](CCC(=O)O)C(=O)NCCO`, the inhibition was determined as 98%.

On to `CCCCCCCCCCCC(=O)N[C@@H](Cc1ccc(O)cc1)C(=O)N[C@@H](Cc1c[nH]cn1)C(=O)N[C@@H](Cc1ccc(O)cc1)C(=O)Nc1ccccc1N`, for which the inhibition is 42%.

With `CCCCCCCCCCCOc1ccc(C(=O)N[C@@H](Cc2ccc(O)cc2)C(=O)N[C@@H](Cc2ccc(O)cc2)C(=O)N[C@@H](Cc2ccc(O)cc2)C(=O)Nc2ccccn2)cc1`, the inhibition turned out to be 72%.

As for `CCCCCCCCCCCOc1ccc(C(=O)N[C@@H](Cc2c[nH]cn2)C(=O)N[C@@H](Cc2ccc(O)cc2)C(=O)N[C@@H](Cc2ccccc2)C(=O)N(C)OC)cc1`, the inhibition is 65%.

For `C[C@H](NC(=O)[C@@H](NC(=O)c1ccc(-c2ccccc2)cc1)[C@@H](C)O)C(=O)N[C@@H](CCC(N)=O)C(=O)Nc1cccc(Br)n1`, the inhibition is 77%.

On to `O=C(CNC(=O)[C@H](Cc1cn(C(c2ccccc2)(c2ccccc2)c2ccccc2)cn1)NC(=O)c1coc(-c2ccccc2)n1)N[C@@H](Cc1c[nH]c2ccccc12)C(=O)O`, for which the inhibition worked out at 74%.

Take `O=C(N[C@@H](Cc1ccc(O)cc1)C(=O)N[C@@H](Cc1ccc(O)cc1)C(=O)N[C@@H](Cc1ccc(O)cc1)C(=O)Nc1nccs1)c1ccc(F)cc1F`: the inhibition was 78%.

As for `CC[C@H](C)[C@H](NC(=O)c1ccc(-c2ccccc2)cc1)C(=O)N[C@@H](C(=O)N[C@@H](CCC(N)=O)C(=O)O)C(C)C`, the inhibition was determined as 77%.

With `O=C(CNC(=O)[C@H](Cc1ccccc1)NC(=O)c1coc(-c2ccccc2)n1)N[C@@H](CO)C(=O)Nc1cncs1`, the inhibition is 116%.

With `C=CCCCCCCCCCOC(=O)[C@H](CO)NC(=O)[C@H](Cc1ccccc1)NC(=O)[C@H](CO)NC(=O)CCc1ccccc1`, the inhibition came out at 84%.

`C[C@@H](O)[C@H](NC(=O)/C=C/c1ccccc1)C(=O)N[C@@H](Cc1ccccc1)C(=O)N[C@@H](CCC(N)=O)C(=O)Nc1nccs1`: the inhibition was found to be 86%.

As for `O=C(CCc1ccc(F)cc1)N[C@@H](Cc1ccc(O)cc1)C(=O)NCC(=O)N[C@@H](Cc1ccc(O)cc1)C(=O)NCc1ccc(F)cc1F`, the inhibition was found to be 89%.

In the case of `CC(C)(C)Oc1ccc(C[C@H](NC(=O)CNC(=O)[C@H](Cc2ccc(OC(C)(C)C)cc2)NC(=O)c2coc(-c3ccccc3)n2)C(=O)O)cc1`, the inhibition is 75%.

Regarding `C[C@@H](O)[C@H](NC(=O)C(Br)C(Br)c1ccccc1)C(=O)N[C@@H](Cc1ccccc1)C(=O)N[C@@H](CCC(N)=O)C(=O)Nc1cccc(Br)n1` (stereo not given in full), the inhibition was 113%.

For `O=C(CNC(=O)[C@H](Cc1ccccc1)NC(=O)c1csc(-c2cccs2)n1)N[C@@H](CO)C(=O)Nc1nccs1`, the inhibition is 124%.

Consider `O=C(CNC(=O)[C@H](Cc1ccc(O)cc1)NC(=O)c1coc(-c2ccccc2)n1)N[C@@H](Cc1ccc(O)cc1)C(=O)O`, for which the inhibition was found to be 58%.

On to `NCCCC[C@H](NC(=O)CCc1ccccc1)C(=O)N[C@@H](Cc1c[nH]cn1)C(=O)N[C@@H](CO)C(=O)NC1CCCCC1`, for which the inhibition stood at 98%.

As to `CC(C)C[C@H](NC(=O)/C=C/c1ccccc1)C(=O)N[C@@H](Cc1ccccc1)C(=O)N[C@@H](Cc1ccccc1)C(=O)NC1CCCCC1`, the inhibition is -4%.

Regarding `O=C(CNC(=O)c1csc(-c2ccccc2)n1)N[C@@H](Cc1ccccc1)C(=O)N[C@@H](Cc1cn(C(c2ccccc2)(c2ccccc2)c2ccccc2)cn1)C(=O)O`, the inhibition turned out to be 71%.

Take `CCCCCCCCCCCCCCCC(=O)N[C@@H](Cc1ccc(O)cc1)C(=O)N[C@@H](Cc1ccc(O)cc1)C(=O)N[C@@H](Cc1ccc(O)cc1)C(=O)O` (Palmitoyl-Tyr-Tyr-Tyr-OH): the inhibition was 93%.

As for `CCCCCCCCCCCCCCCC(=O)N[C@@H](Cc1ccc(O)cc1)C(=O)N[C@@H](Cc1ccc(O)cc1)C(=O)N[C@@H](Cc1ccc(O)cc1)C(=O)Nc1nccs1`, the inhibition came to 83%.

Turning to `O=C(CNC(=O)[C@H](Cc1ccc(O)cc1)NC(=O)CCc1ccc(F)cc1)N[C@@H](Cc1ccc(O)cc1)C(=O)O`, the inhibition came to 86%.

Consider `CCCCCCCCCCC(=O)N[C@@H](Cc1c[nH]cn1)C(=O)N[C@@H](Cc1c[nH]cn1)C(=O)N[C@@H](Cc1ccc(O)cc1)C(=O)Nc1ccccn1`, for which the inhibition came out at 70%.

For `COC(=O)[C@H](CO)NC(=O)CNC(=O)[C@H](Cc1ccccc1)NC(=O)c1csc(-c2cccs2)n1`, the inhibition is 123%.

Take `CCCCCCCCCCC(=O)N[C@@H](Cc1c[nH]cn1)C(=O)N[C@@H](Cc1c[nH]cn1)C(=O)N[C@@H](CO)C(N)=O` (Undecanoyl-His-His-Ser-NH2): the inhibition was found to be 81%.

As to `CON(C)C(=O)[C@H](CCC(N)=O)NC(=O)[C@H](Cc1ccccc1)NC(=O)[C@@H](NC(=O)C(Br)C(Br)c1ccccc1)[C@@H](C)O` (stereo not given in full), the inhibition worked out at 102%.

Take `CCCCCCCCCCC(=O)N[C@@H](Cc1ccc(O)cc1)C(=O)N[C@@H](Cc1c[nH]cn1)C(=O)N[C@@H](Cc1c[nH]cn1)C(=O)NOC(C)(C)C`: the inhibition worked out at 47%.

On to `CCCCCCCCCCC(=O)N[C@@H](Cc1ccc(O)cc1)C(=O)N[C@@H](Cc1c[nH]cn1)C(=O)N[C@@H](Cc1ccc(O)cc1)C(N)=O` (Undecanoyl-Tyr-His-Tyr-NH2), for which the inhibition came out at 83%.

For `C[C@H](NC(=O)c1coc(-c2ccccc2)n1)C(=O)NCC(=O)N[C@@H](Cc1c[nH]cn1)C(=O)Nc1ccc(F)cc1F`, the inhibition amounted to 76%.

Take `CON(C)C(=O)[C@H](CCC(N)=O)NC(=O)[C@H](Cc1ccccc1)NC(=O)[C@H](C)NC(=O)CCc1ccccc1`: the inhibition came to 112%.

In the case of `COC(=O)[C@H](CO)NC(=O)[C@H](Cc1c[nH]cn1)NC(=O)[C@H](CCCCN)NC(=O)CCc1ccccc1` (Hydrocinnamoyl-Lys-His-Ser-OMe), the inhibition was 86%.

For the compound `CCCCCCCCCCC(=O)N[C@@H](Cc1ccc(O)cc1)C(=O)N[C@@H](Cc1c[nH]cn1)C(=O)N[C@@H](Cc1c[nH]cn1)C(=O)O` (Undecanoyl-Tyr-His-His-OH), the inhibition was found to be 64%.

Regarding `CC(C)C[C@H](NC(=O)[C@@H]1CCC(=O)N1)C(=O)N[C@@H](CCCCN)C(=O)NC1(C(=O)Nc2ccc(F)c(Cl)c2)CCCCC1` ([pGlu]LK[Ac6c]-X1), the inhibition stood at 105%.

On to `C[C@@H](O)[C@H](NC(=O)/C=C/c1ccccc1)C(=O)N[C@@H](Cc1ccccc1)C(=O)N[C@@H](CCC(N)=O)C(N)=O`, for which the inhibition was found to be 78%.

`CC(C)[C@H](NC(=O)c1coc(-c2ccccc2)n1)C(=O)NCC(=O)N[C@@H](Cc1ccc(O)cc1)C(=O)Nc1ccc(F)cc1F`: the inhibition was determined as 102%.

Take `CC[C@H](C)[C@H](NC(=O)/C=C/c1ccc(F)cc1)C(=O)N[C@@H](C)C(=O)N[C@@H](CCC(N)=O)C(=O)O`: the inhibition was determined as 83%.

For the compound `CC(C)(C)Oc1ccc(C[C@H](NC(=O)c2coc(-c3ccccc3)n2)C(=O)NCC(=O)N[C@@H](Cc2cn(C(c3ccccc3)(c3ccccc3)c3ccccc3)cn2)C(=O)O)cc1`, the inhibition worked out at 94%.

Turning to `NC(=O)CC[C@H](NC(=O)[C@H](Cc1ccccc1)NC(=O)CNC(=O)CCc1ccccc1)C(N)=O` (Hydrocinnamoyl-Gly-Phe-Gln-NH2), the inhibition is 103%.

Regarding `O=C(CNC(=O)[C@@H]1CCCN1C(=O)c1coc(-c2ccccc2)n1)N[C@@H](Cc1ccc(O)cc1)C(=O)Nc1ccc(F)cc1F`, the inhibition stood at 89%.

Consider `NC(=O)CC[C@H](NC(=O)[C@H](Cc1ccccc1)NC(=O)[C@H](CO)NC(=O)CCc1ccccc1)C(=O)NC1CCCCC1`, for which the inhibition was determined as 99%.

Turning to `NC(=O)CC[C@H](NC(=O)[C@H](Cc1ccccc1)NC(=O)CNC(=O)CCc1ccccc1)C(=O)NCc1ccccc1` (Hydrocinnamoyl-Gly-Phe-Gln-NHBn), the inhibition amounted to 85%.

As for `C[C@H](NC(=O)CCc1ccccc1)C(=O)N[C@@H](Cc1ccccc1)C(=O)N[C@@H](CCC(N)=O)C(=O)NNc1ccccc1`, the inhibition is 5%.

Regarding `O=C(CNC(=O)[C@@H]1CCCN1C(=O)c1coc(-c2ccccc2)n1)N[C@@H](Cc1ccccc1)C(=O)Nc1ccc(F)cc1F`, the inhibition was 89%.

Consider `CCCCCCCCCCC(=O)N[C@@H](Cc1c[nH]cn1)C(=O)N[C@@H](Cc1c[nH]cn1)C(=O)N[C@@H](CO)C(=O)N(C)CCc1ccccn1`, for which the inhibition stood at 47%.

Take `CCCCCCCCCCCOc1ccc(C(=O)N[C@@H](Cc2c[nH]cn2)C(=O)N[C@@H](Cc2c[nH]cn2)C(=O)N[C@@H](Cc2c[nH]cn2)C(=O)OCCN)cc1`: the inhibition came out at 101%.
